Only some compounds are listed: those with a hit (about 1.6% of all), similar ones and a draw of the others.
TLR4 MyD88 comp – TLR4-MyD88 interaction inhibition in cells; inhibition, % at 8.4 µM; 0.18% of 200,000 active; HeLa CL3-4 TLR4/MyD88 BLA complementation, FRET ratio; in the data active means inhibition above about 25%;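 further: 0% = vehicle and 100% = reference inhibitor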
TLR9-MyD88 inh – TLR9-MyD88 interaction inhibition; Q9NR96+Q99836; CHO BLA complementation TLR9-MyD88, CCF4 FRET ratio; inhibition, % at 4.98 µM; 0.21% of 340,000 active;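 active means inhibition above the mean over all tested compounds plus 3 SD, cut at about 21% in these data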;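 further: 0% = DMSO only wells and 100% = clavulanate BLA inhibitor control wells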
Dynein transport – dynein cargo transport inhibition | 3617.4 mouse cells, GR-EGFP nuclear translocation imaging; test concentration mostly 20 µM; stimulated with dexamethasone, 1 µM; stronger effect = lower value | z-score, hits read low | 0.47% of 220,000 active;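 active means plate z-score of nuclear minus cytoplasmic receptor signal below a set negative limit, without overly bright fluorescence or cell loss, cut at about -3.5 in these data, passing the limit was not always enough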;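 further: z-score of nuclear minus cytoplasmic ring GR-EGFP intensity difference per well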
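Also added – dexamethasone, 1.0 µM final · Buffer or medium – tet-free, stripped-serum medium · Schedule – induction 48 h, compound 1 h, agonist 30 min · Detection – formaldehyde fixation, Hoechst nuclear stain, 10x automated fluorescence imaging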
NOD2-RIPK2 inh – inhibitors of human NOD2-RIPK2 interaction; O43353; CHO BLA complementation NOD2-RIPK2, CCF4 ratio; inhibition, % at 4.98 µM; 0.38% of 360,000 active; AID 624267; in the data active means inhibition above about 21%;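 further: 0% = vehicle only and 100% = reference blocker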
ABHD5-PLIN5 inh – ABHD5-PLIN5 protein interaction inhibition; Split G. princeps luciferase complementation, luminescence, 4 h; Q00G26+Q8WTS1; 0.78% of 360,000 active; AID 602281; inhibition, % at 4 µM;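 active means inhibition above the mean inhibition across every tested compound plus 3 SD, cut at about 22% in these data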;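 further: 0% = DMSO only wells and the 100% control is not disclosed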
B2AR ag – human beta-2 adrenergic receptor agonism by FAP; P07550; Am2.2-beta2AR cells, FAP receptor internalization, flow cytometry; response, % (test concentration not listed); 0.43% of 340,000 active; AID 504454;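 active means response above a set limit, near 3 SD of response in nonfluorescent compounds, cut at about 42% in these data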
ABHD5-PLIN5 conf – ABHD5-PLIN5 interaction inhibition, confirmed; inhibition, % at 4 µM; 67% of 2,200 active; shares compounds with ABHD5-PLIN5 inh; biochemical ABHD5-PLIN5 interaction, luminescence; AID 651612; in the data active means inhibition above about 23%;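 further: 0% = DMSO vehicle wells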
HNF4 split-luc – active in HNF4 split-luciferase counter-screen for ABHD5-PLIN5 inhibitors. shares compounds with ABHD5-PLIN5 inh. HNF4 dimerization, luminescence, biochemical. inhibition, % at 4 µM. 77% of 2,200 active. AID 651674;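 active means mean inhibition across replicate wells exceeding the computed hit threshold, cut at about 13% in these data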;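 further: light from luciferase halves that rejoin when HNF4 fusion proteins dimerize; 0% = DMSO only wells and the 100% control is not given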
Numbers without * were called inactive; . = not tested or not shown; ! = not active in a repeat.

SMILES	TLR4 MyD88 comp	TLR9-MyD88 inh	Dynein transport	NOD2-RIPK2 inh	ABHD5-PLIN5 inh	B2AR ag	ABHD5-PLIN5 conf	HNF4 split-luc
Cc1cn(C2CCCCC2)c(=O)n(-c2ccccc2)c1=O	.	-9	.	-17	3	-7	.	.
O=C(CNC(=O)N1CC(=O)Nc2ccccc21)Nc1ccccc1	.	1	.	5	0	-20	.	.
CC(=O)Nc1cc(-c2cccc(C(=O)NCCO)c2)cn2c(-c3cccc(C(F)(F)F)c3)cnc12	.	.	.	1	3	.	.	.
COC(=O)C1=C(C)N(Cc2ccccc2)C(=NCc2ccc(OC)cc2)N[C@H]1c1cccc(F)c1	.	-10	.	-3	8	35	.	.
O=C(O)c1ccccc1Nc1cc(Cl)c2nonc2c1[N+](=O)[O-]	.	-15	.	-11	29*	3	80*	95*
O=C(C[C@@H]1CC[C@H](NC(=O)c2ccc3c(c2)OCO3)[C@@H](CO)O1)NCc1ccc(F)cc1	.	.	.	2	4	.	.	.
CCN(CC)c1ccc2c(C)c(Cl)c(=O)oc2c1	16	8	-0.58	15	-3	11	.	.
CS(=O)(=O)c1ccc(C(=O)NCCN2C(=O)S/C(=C\c3cccnc3)C2=O)cc1[N+](=O)[O-]	-4	15	-0.97	2	56*	-3	67*	44*
CC1CCCN(C(=O)COC(=O)CNC(=O)c2ccc(Br)cc2)C1 (configuration not stated)	.	-5	.	-6	7	-1	.	.
CN(C)CCCNC(=O)/C(=C\c1ccc(-c2ccc(Br)cc2)o1)NC(=O)c1ccccc1	2	4	0.83	10	24*	31	14	4
CCOCCCn1c(=NC(=O)c2ccco2)c(C(=O)OCC)cc2c(=O)n3cccc(C)c3nc21	.	-12	-1.4	-2	27*	-6	19	30*
O=C1CCC[C@@H]2Cc3nc4ccc(Cl)cc4cc3[C@@H]3CCN1[C@H]23	.	-6	.	-20	8	-7	.	.
CC1=C(C)CS(=O)N(c2ccc(S(N)(=O)=O)cc2)C1 (configuration not stated)	-3	0	-1.7	4	34*	7	66*	89*
O=C(O)c1cccc(Nc2cc(Cl)c3nonc3c2[N+](=O)[O-])c1	1	0	0.094	-1	29*	-5	58*	95*
CCN(C(=O)CSc1nnc(-c2ccccc2Cl)n1N)c1c(N)n(Cc2ccccc2)c(=O)[nH]c1=O	.	3	.	1	1	4	.	.
O=C(c1cccs1)N1N=C(c2ccccc2)CC1c1ccccc1 (configuration not stated)	7	-6	0.053	5	0	-4	.	.
COc1cccc(NC(=O)CSc2c3c(nc4ccccc24)CCCC3)c1	1	2	-0.62	3	34*	12	39*	46*
CC(C)C(NC(=O)c1ccc(C(C)(C)C)cc1)C(=O)NCc1ccccn1 (configuration not stated)	.	-13	.	-3	8	-9	.	.
Cc1cccc(C)c1NC(=O)C(c1ccccc1F)n1c(=O)c(-c2ccco2)nc2ccccc21 (configuration not stated)	.	.	.	3	86*	.	76*	28*
Cc1ccc(C2C3=C(CC(C)(C)CC3=O)OC3=C2C(=O)CC(C)(C)C3)cc1	-3	4	0.049	-3	2	-4	.	.
O=C(/C=C/c1ccco1)NCC1(c2ccccc2)CCCC1	-11	-6	-0.52	5	-2	-10	.	.
CC(C#N)N1CCN(S(=O)(=O)c2ccc3c(c2)CCC3)CC1 (configuration not stated)	.	-9	.	-9	-3	6	.	.
CN(C)c1ccc(C=c2c3cc([N+](=O)[O-])ccc3n3c2cc(-c2ccccc2)[n+]3C)cc1	.	4	.	14	26*	24	101*	48*
CN(C)c1ccc2cc(S(=O)(=O)O)cc(O)c2c1	.	-1	.	-9	26*	-4	9	13*
Cc1cc(SCC(=O)NC(=O)NCc2ccco2)nc2c(C)cccc12	-1	-8	-0.37	11	40*	5	27*	38*
SMILES	TLR4 MyD88 comp	TLR9-MyD88 inh	Dynein transport	NOD2-RIPK2 inh	ABHD5-PLIN5 inh	B2AR ag	ABHD5-PLIN5 conf	HNF4 split-luc
O=C(COC(=O)c1cc(=O)[nH]c2ccccc12)NCc1ccc(Cl)cc1	.	3	.	-10	-5	-1	.	.
Cc1[nH]c(=O)[nH]c(=O)c1S(=O)(=O)N1CCCCC1	.	-4	.	4	29*	12	-2	16*
Nc1ccccc1SSc1ccccc1N	.	7	0.86	13	60*	1	88*	104*
CCOc1cc(/C=C2\CCC/C(=C\c3cc(Cl)c(O)c(OCC)c3)C2=O)cc(Cl)c1O	-8	7	0.7	8	55*	-20	68*	48*
Cc1cc(C(=O)N/N=C/c2ccc(-c3ccc([N+](=O)[O-])cc3C)o2)n[nH]1	.	-2	.	4	0	15	.	.
O=C1c2cccc3cccc(c23)C(=O)N1c1nccs1	1	6	-0.45	-16	8	0	.	.
O=C1S/C(=C/c2ccc(N3CCOCC3)o2)C(=O)N1Cc1c(F)cccc1Cl	9	13	-0.73	-12	25*	-645	23*	36*
CCOc1ccccc1/C=C/c1nc2ccccc2[nH]c1=O	.	3	.	4	27*	6	50*	46*
CCOc1ccc2[nH]c(=O)c(CN(Cc3ccco3)C(CC)c3nnnn3Cc3ccccc3)cc2c1 (configuration not stated)	5	-4	-0.75	-2	24*	23	11	21*
COc1ccc(Cn2c(=S)[nH]c3ccccc3c2=O)cc1	.	-1	.	-2	0	-3	.	.
CCCCOc1ccc(/C=C2/Sc3ccccc3C2=O)cc1	-4	9	-0.26	0	1	3	.	.
CN(CC(=O)Nc1ccc(F)cc1)C(=O)c1ccc(-c2ccc(F)cc2)o1	.	-10	.	-3	-2	.	.	.
O=C(O)c1ccccc1-c1c2cc(I)c(=O)c(I)c-2oc2c(I)c(O)c(I)cc12	.	-5	.	13	30*!	-3	20	11
COc1cc2[nH]c(=O)n(CCC(=O)N3CCc4ccccc4C3)c(=O)c2cc1OC	0	9	-0.29	-10	3	1	.	.
O=C(CNC(=O)c1ccc2c(c1)S(=O)(=O)N=C1CCCCCN12)Nc1ccc(F)c(F)c1	.	9	.	-4	4	-11	.	.
Cc1ccc(C(=O)/C=C/C(=O)O)cc1	2	-9	-3.5	-3	93*	5	95*	106*

Assay outcomes deposited in PubChem by several laboratories.
